Hits are enriched below; roughly 2.3% of the tested compounds scored in any of these assays.
Arr_AP2_block: blocks beta-arrestin peptide binding to AP2 adaptin | FITC-arrestin peptide / GST-AP2 beads, flow cytometry; AP2 beta2 appendage carries R879A mutation | inhibition, % at 10 µM | actives 0.31% (n = 340,000);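 active = inhibition above a set limit, near 3 SD of compounds lacking own fluorescence, cut at about 54% in these data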
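System: GST-tagged AP2 beta2-adaptin appendage (R879A) on 4 µm glutathione beads / Reagent: FITC-arrestin peptide, 50 nM / Detection: HyperCyt-sampled flow cytometry, FL1 channel, ex 488/em 535 nm / Timing: 12 min plus 1 h, RT / Buffer or medium: PBS plus Tween 20 (0.05%) and BSA (0.1%)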
PAX8_inh_HTS: lowers PAX8-driven luciferase in RMG-I cells | RMG-I TPO-luciferase reporter, SteadyGlo, 24 h | inhibition, % at 12.6 µM | actives 1.2% (n = 360,000);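 active = mean replicate inhibition at least 60% with every replicate also reaching 60%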;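 also: luciferase light reporting Pax8 driven TPO promoter activity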
HIV_Env_fusion: blocks HIV Env-driven cell-cell fusion | HeLa-JRFL Env/CEM21 cell fusion, luciferase | actives 1.1% (n = 360,000) | inhibition, % at 12.3 µM;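 active = mean replicate inhibition score of at least 50 and every replicate individually at or above 50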
Glyco_luc_inh: N-linked glycosylation inhibition; D54 ERlucT glycosylation luciferase reporter, 24 h; percent of 100 nM tunicamycin response; reporter increase, % at 12.5 µM; actives 0.23% (n = 360,000);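 active = mean luciferase reporter signal, scaled so untreated is 0 and the glycosylation-blocking control 100, at or above a set limit in every replicate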;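 also: luciferase carries N-glycosylation sites so blocking glycosylation raises the light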
PfHsp90_set2: reduces growth (ATP signal) of yeast expressing P. falciparum Hsp90; actives 0.32% (n = 310,000); S. cerevisiae expressing PfHsp90, BacTiter-Glo ATP, 48 h; yeast lacking PDR1 and PDR3 efflux regulators; inhibition, % at 9.4 µM;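 active = every replicate shows inhibition above about 80%, whatever the replicate mean, limit read from the data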
Rtt109_HAT_inh: inhibitors of Candida albicans Rtt109/Vps75 histone acetyltransferase; Q5AAJ8; purified Rtt109/Vps75, ThioGlo CoA-SH fluorescence, 4 h; inhibition, % at 34.9 µM; actives 0.16% (n = 330,000);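 active = inhibition of at least 50% in every replicate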
Target sequence (Q5AAJ8 whole entry, looked up): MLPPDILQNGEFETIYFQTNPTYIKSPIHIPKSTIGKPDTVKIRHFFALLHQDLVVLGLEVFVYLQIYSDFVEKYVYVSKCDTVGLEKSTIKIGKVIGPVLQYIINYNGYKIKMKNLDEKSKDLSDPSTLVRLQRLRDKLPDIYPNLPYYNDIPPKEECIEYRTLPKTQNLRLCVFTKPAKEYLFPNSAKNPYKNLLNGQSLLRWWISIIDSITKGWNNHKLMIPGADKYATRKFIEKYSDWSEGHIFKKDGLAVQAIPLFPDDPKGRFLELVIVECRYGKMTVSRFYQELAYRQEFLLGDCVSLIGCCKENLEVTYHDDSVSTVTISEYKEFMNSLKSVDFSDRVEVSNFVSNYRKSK
A number is an active result; . = inactive; ? = inconclusive; / = not tested or not shown; [ ] = dose if it differs, or a comment.

SMILES Arr_AP2_block PAX8_inh_HTS HIV_Env_fusion Glyco_luc_inh PfHsp90_set2 Rtt109_HAT_inh
COc1ccc(NC(=O)N(C)C[C@H]2Oc3cc(C#CCC(C)C)ccc3S(=O)(=O)N([C@@H](C)CO)C[C@@H]2C)cc1 / . / / / /
CC(C)NC(=O)N(C)C[C@H]1Oc2ccc(NC(=O)C3CC3)cc2CC(=O)N([C@@H](C)CO)C[C@@H]1C / . . / / /
NC(=O)c1ccc[n+]([C@H]2O[C@@H](COP(=O)([O-])OP(=O)(O)OC[C@H]3O[C@@H](n4cnc5c(N)ncnc54)[C@H](O)[C@@H]3O)[C@H](O)[C@@H]2O)c1 . / / . 88 .
COc1ccc(OC)c(-c2nnc3n2N=C(c2ccc(OC)c(OC4CCCC4)c2)CS3)c1 . 88.6 . 30.0 . .
C[C@@H]1CCCCO[C@@H](CN(C)C(=O)c2ccncc2)[C@H](C)CN([C@@H](C)CO)C(=O)c2cc(NS(=O)(=O)c3cccs3)ccc2O1 / . . / / /
Cc1[nH]n(-c2ccccc2)c(=O)c1N=Nc1cccc(C(=O)O)c1 . 65 58 . . .
COc1ccc([C@@H]2[C@@H]3C(=O)N(C(C)(C)C)C(=O)[C@@H]3[C@]3(C)C(=O)N(c4cccc(F)c4)C(=O)N23)cc1 . . . . / .
C[C@H](CO)N1C[C@H](C)[C@H](CN(C)C(=O)Nc2ccc(F)cc2)Oc2c(NS(=O)(=O)c3cn(C)cn3)cccc2C1=O / . . / / /
CCNC(=O)[C@H]1[C@H](CO)[C@H]2Cn3c(cccc3=O)[C@@H]1N2C(=O)c1ccc(F)cc1 / . / / / /
Cc1ccc(S(=O)(=O)Nc2ccc3c(c2)CC(=O)N([C@H](C)CO)C[C@H](C)[C@H](CN(C)S(=O)(=O)c2ccc(F)cc2)O3)cc1 / 79 110[16.7_µM] / / /
Cc1cc2ccccn2c1C(=O)c1ccc([N+](=O)[O-])o1 . 73.2 . ? / .
COc1ccc(S(=O)(=O)N(C)C[C@@H]2Oc3ccc(NC(=O)Nc4ccc(C(F)(F)F)cc4)cc3CC(=O)N([C@@H](C)CO)C[C@@H]2C)cc1 / 65.9 . / / /
